Test results reported in ChEMBL document CHEMBL1125009, “Variation in the aromatic ring of cromakalim: antihypertensive activity of pyranopyridines and 6-alkyl-2H-1-benzopyrans” (1990).

Key:
Assay type in all cases: functional, Artery
Rattus norvegicus [1] = experiment: The maximum fall in systolic blood pressure was determined at a dose of 1 mg/kg after oral administration in rats
Outline: (§1)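 Conscious spontaneously hypertensive rats (Japanese Okamoto strain, 14–24 weeks old), used only if systolic pressure was >180 mmHg, six per dose level. Dosed by oral needle into the esophagus as a solution or suspension in 1% w/v methylcellulose. Systolic pressure was read by tail-cuff, each reading the mean of at least six recordings, before dosing and at intervals from 1 to 6 h. The maximum fall was taken.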

Rattus norvegicus [2] = experiment: The maximum fall in systolic blood pressure was determined at a dose of 3 mg/kg after oral administration in rats; outline: as §1
Rattus norvegicus [3] = experiment: The maximum fall in systolic blood pressure was determined at a dose of 1.0 mg/kg after oral administration in rats; outline: as §1
Rattus norvegicus [4] = experiment: The maximum fall in systolic blood pressure was determined at a dose of 0.1 mg/kg after oral administration in rats; outline: as §1
Rattus norvegicus [5] = experiment: The maximum fall in systolic blood pressure was determined at a dose of 0.3 mg/kg after oral administration in rats; outline: as §1
Rattus norvegicus [6] = experiment: The maximum fall in systolic blood pressure was determined at a dose of 10 mg/kg after oral administration in rats; outline: as §1
Rattus norvegicus [7] = experiment: The maximum fall in systolic blood pressure was determined at a dose of 3.0 mg/kg after oral administration in rats; outline: as §1
Rattus norvegicus [8] = experiment: The maximum fall in systolic blood pressure was determined at a dose of 10.0 mg/kg after oral administration in rats; outline: as §1

| Structure (SMILES) | Max fall in blood pressure (Rattus norvegicus [2]) [%] | Max fall in blood pressure (Rattus norvegicus [3]) [%] | Max fall in blood pressure (Rattus norvegicus [5]) [%] | also measured |
| --- | --- | --- | --- | --- |
| CCCc1ccc2c(c1)C(N1CCCC1=O)[C@H](O)C(C)(C)O2 (some centres not stated) | 42 | – | – | Max fall in blood pressure (Rattus norvegicus [1]): 17% |
| CC1(C)Oc2ccncc2[C@@H](N2CCCCC2=O)[C@@H]1O | – | 56 | 55 | Max fall in blood pressure (Rattus norvegicus [4]): 24% |
| CC1(C)Oc2cccnc2[C@@H](N2CCCC2=O)[C@@H]1O | – | – | – | Max fall in blood pressure (Rattus norvegicus [6]): 15% |
| CC(C)(C)c1ccc2c(c1)C(N1CCCC1=O)[C@H](O)C(C)(C)O2 (some centres not stated) | – | 39 | 9 | Max fall in blood pressure (Rattus norvegicus [7]): 49% |
| CC1(C)Oc2ccc(-c3ccccc3)cc2C(N2CCCC2=O)[C@@H]1O (some centres not stated) | 14 | – | – | Max fall in blood pressure (Rattus norvegicus [8]): 20% |
| CC1(C)Oc2ccccc2C(N2CCCC2=O)[C@@H]1O (some centres not stated) | – | – | – | Max fall in blood pressure (Rattus norvegicus [6]): 49% |
| CC1(C)Oc2cc[n+]([O-])cc2[C@@H](N2CCCCC2=O)[C@@H]1O | – | 68 | 39 | – |
| CC1(C)Oc2ccc(C#N)cc2C(N2CCCC2=O)C1O (configuration not stated) [CROMAKALIM] | – | 47 | 39 | Max fall in blood pressure (Rattus norvegicus [4]): 13% |
| CC(=O)NC1c2cc(C)ccc2OC(C)(C)[C@H]1O (some centres not stated) | – | – | 9 | Max fall in blood pressure (Rattus norvegicus [7]): 20% |
| CC1(C)C=C(N2CCCCC2=O)c2cnccc2O1 | 37 | – | – | Max fall in blood pressure (Rattus norvegicus [1]): 14% |
| Cc1ccc2c(c1)C(N1CCCC1=O)[C@H](O)C(C)(C)O2 (some centres not stated) | 12 | – | – | Max fall in blood pressure (Rattus norvegicus [6]): 49% |
| CC1(C)Oc2ccc(C3CCCC3)cc2C(N2CCCC2=O)[C@@H]1O (some centres not stated) | – | 24 | – | Max fall in blood pressure (Rattus norvegicus [8]): 66% |
| CC1(C)Oc2ncccc2[C@@H](N2CCCC2=O)[C@@H]1O | – | – | – | Max fall in blood pressure (Rattus norvegicus [6]): 5% |
| Cc1ccc2c(c1)C(N1CCCCC1=O)[C@H](O)C(C)(C)O2 (some centres not stated) | 56 | 33 | 16 | – |
| CC(C)c1ccc2c(c1)C(N1CCCC1=O)[C@H](O)C(C)(C)O2 (some centres not stated) | – | 36 | 17 | Max fall in blood pressure (Rattus norvegicus [7]): 60% |
| CC1(C)Oc2ccncc2[C@@H](N2CCCC2=O)[C@@H]1O | 41 | – | – | Max fall in blood pressure (Rattus norvegicus [1]): 39% |
| CC1(C)Oc2ccc(C(F)(F)F)cc2C(N2CCCC2=O)[C@@H]1O (some centres not stated) | – | – | 26 | Max fall in blood pressure (Rattus norvegicus [4]): 17% |
| CC(=O)N[C@@H]1c2cnccc2OC(C)(C)[C@H]1O | – | 43 | 14 | – |
| CC1(C)Oc2cnccc2[C@@H](N2CCCC2=O)[C@@H]1O | – | – | – | Max fall in blood pressure (Rattus norvegicus [1]): 7%; Max fall in blood pressure (Rattus norvegicus [6]): 41% |
| CCc1ccc2c(c1)C(N1CCCC1=O)[C@H](O)C(C)(C)O2 (some centres not stated) | – | 54 | 11 | – |
